# Source: ChEMBL document CHEMBL3526002, “Tissue distribution and identification of radioactivity components at elimination phase after oral administration of [¹⁴C]CS-1036, an α-amylase inhibitor, to rats” (Drug Metab Dispos, 2013)
# Columns and labels:
# Set-up in all cases: dose 5 mg/kg, dosed compound name [14C]CS-1036, route oral
# Settings in all cases: in vivo
# [1] = Drug uptake in albino F344/DuCrlCrlj rat epididymis assessed as ng equivalent of CS-1036 at 5 mg/kg, po after 1 hr by liquid scintillation counting; assay type: ADME, organism-based
# Large intestine [2] = experiment: Drug uptake in albino F344/DuCrlCrlj rat large intestine assessed as ng equivalent of CS-1036 at 5 mg/kg, po after 168 hrs by liquid scintillation counting; assay type: ADME, organism-based
# Plasma [3] = experiment: Drug uptake in albino F344/DuCrlCrlj rat plasma at 5 mg/kg, po after 4 hrs by liquid scintillation counting; assay type: ADME, organism-based
# Zone of skin [4] = experiment: Drug uptake in albino F344/DuCrlCrlj rat skin assessed as ng equivalent of CS-1036 at 5 mg/kg, po after 168 hrs by liquid scintillation counting; assay type: ADME, organism-based
# [5] = Drug uptake in albino F344/DuCrlCrlj rat thyroid gland at 5 mg/kg, po after 336 hrs by liquid scintillation counting; assay type: ADME, organism-based
# Heart [6] = experiment: Drug uptake in albino F344/DuCrlCrlj rat heart assessed as ng equivalent of CS-1036 at 5 mg/kg, po after 72 hrs by liquid scintillation counting; assay type: ADME, organism-based
# Thymus [7] = experiment: Drug uptake in albino F344/DuCrlCrlj rat thymus at 5 mg/kg, po after 4 hrs by liquid scintillation counting; assay type: ADME, organism-based
# [8] = Drug uptake in albino F344/DuCrlCrlj rat mandibular gland assessed as ng equivalent of CS-1036 at 5 mg/kg, po after 168 hrs by liquid scintillation counting; assay type: ADME, organism-based
# Large intestine [9] = experiment: Drug uptake in albino F344/DuCrlCrlj rat large intestine at 5 mg/kg, po after 8 hrs by liquid scintillation counting; assay type: ADME, organism-based
# Cerebrum [10] = experiment: Drug uptake in albino F344/DuCrlCrlj rat cerebrum at 5 mg/kg, po after 72 hrs by liquid scintillation counting; assay type: ADME, organism-based
# Procedure, shortened: (§1)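 Single oral [14C]CS-1036 at 5 mg/kg was given to male rats (159–167 g; n = 3). Cerebrum was collected after aortic bleeding at 1, 4, 8, 24, 72, 168 or 336 h, weighed, and homogenized in 2 volumes of saline. A 0.5 ml aliquot was solubilized in Soluene-350 and counted by LSC with external-standard correction. Results are in ng equivalent/g tissue from specific activity and sample weight.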
# Pancreas [11] = experiment: Drug uptake in albino F344/DuCrlCrlj rat pancreas at 5 mg/kg, po after 8 hrs by liquid scintillation counting; assay type: ADME, organism-based
# Large intestine [12] = experiment: Drug uptake in albino F344/DuCrlCrlj rat large intestine at 5 mg/kg, po after 168 hrs by liquid scintillation counting; assay type: ADME, organism-based
# [13] = Drug uptake in albino F344/DuCrlCrlj rat testis at 5 mg/kg, po after 72 hrs by liquid scintillation counting; assay type: ADME, organism-based
# [14] = Drug uptake in albino F344/DuCrlCrlj rat bone marrow assessed as ng equivalent of CS-1036 at 5 mg/kg, po after 1 hr by liquid scintillation counting; assay type: ADME, organism-based
# Cerebrum [15] = experiment: Drug uptake in albino F344/DuCrlCrlj rat cerebrum at 5 mg/kg, po after 1 hr by liquid scintillation counting; assay type: ADME, organism-based; procedure, shortened: as §1
# [16] = Drug uptake in albino F344/DuCrlCrlj rat epididymis assessed as ng equivalent of CS-1036 at 5 mg/kg, po after 168 hrs by liquid scintillation counting; assay type: ADME, organism-based
# Thymus [17] = experiment: Drug uptake in albino F344/DuCrlCrlj rat thymus at 5 mg/kg, po after 336 hrs by liquid scintillation counting; assay type: ADME, organism-based
# [18] = Drug uptake in albino F344/DuCrlCrlj rat fat at 5 mg/kg, po after 24 hrs by liquid scintillation counting; assay type: ADME, organism-based, Adipose tissue
# Procedure, shortened: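 Male F344/DuCrlCrlj rats (bought at 7 weeks, acclimatized 5–6 days; 159–167 g; n = 3 per time point) received a single oral dose of [14C]CS-1036 at 5 mg/kg. White adipose tissue was collected after abdominal aortic bleeding at 1, 4, 8, 24, 72, 168 or 336 h. Samples were counted by LSC with external-standard efficiency correction. Results were converted to ng equivalents per g from specific activity and sample weight.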
# Heart [19] = experiment: Drug uptake in albino F344/DuCrlCrlj rat heart at 5 mg/kg, po after 8 hrs by liquid scintillation counting; assay type: ADME, organism-based
# Pancreas [20] = experiment: Drug uptake in albino F344/DuCrlCrlj rat pancreas at 5 mg/kg, po after 336 hrs by liquid scintillation counting; assay type: ADME, organism-based
# Adrenal gland [21] = experiment: Drug uptake in albino F344/DuCrlCrlj rat adrenal gland at 5 mg/kg, po after 72 hrs by liquid scintillation counting; assay type: ADME, organism-based
# Large intestine [22] = experiment: Drug uptake in albino F344/DuCrlCrlj rat large intestine assessed as ng equivalent of CS-1036 at 5 mg/kg, po after 8 hrs by liquid scintillation counting; assay type: ADME, organism-based
# Small intestine = experiment: Drug uptake in albino F344/DuCrlCrlj rat small intestine assessed as ng equivalent of CS-1036 at 5 mg/kg, po after 4 hrs by liquid scintillation counting; assay type: ADME, organism-based
# [23] = Drug uptake in albino F344/DuCrlCrlj rat mandibular gland at 5 mg/kg, po after 24 hrs by liquid scintillation counting; assay type: ADME, organism-based
# Aorta [24] = experiment: Drug uptake in albino F344/DuCrlCrlj rat aorta at 5 mg/kg, po after 24 hrs by liquid scintillation counting; assay type: ADME, organism-based
# Zone of skin [25] = experiment: Drug uptake in albino F344/DuCrlCrlj rat skin assessed as ng equivalent of CS-1036 at 5 mg/kg, po after 72 hrs by liquid scintillation counting; assay type: ADME, organism-based
# Aorta [26] = experiment: Drug uptake in albino F344/DuCrlCrlj rat aorta assessed as ng equivalent of CS-1036 at 5 mg/kg, po after 1 hr by liquid scintillation counting; assay type: ADME, organism-based
# Stomach = experiment: Drug uptake in albino F344/DuCrlCrlj rat stomach assessed as ng equivalent of CS-1036 at 5 mg/kg, po after 8 hrs by liquid scintillation counting; assay type: ADME, organism-based
# Adrenal gland [27] = experiment: Drug uptake in albino F344/DuCrlCrlj rat adrenal gland assessed as ng equivalent of CS-1036 at 5 mg/kg, po after 8 hrs by liquid scintillation counting; assay type: ADME, organism-based
# [28] = Drug uptake in albino F344/DuCrlCrlj rat epididymis assessed as ng equivalent of CS-1036 at 5 mg/kg, po after 72 hrs by liquid scintillation counting; assay type: ADME, organism-based
# [29] = Drug uptake in albino F344/DuCrlCrlj rat bone marrow assessed as ng equivalent of CS-1036 at 5 mg/kg, po after 4 hrs by liquid scintillation counting; assay type: ADME, organism-based
# Aorta [30] = experiment: Drug uptake in albino F344/DuCrlCrlj rat aorta assessed as ng equivalent of CS-1036 at 5 mg/kg, po after 72 hrs by liquid scintillation counting; assay type: ADME, organism-based
# Zone of skin [31] = experiment: Drug uptake in albino F344/DuCrlCrlj rat skin at 5 mg/kg, po after 24 hrs by liquid scintillation counting; assay type: ADME, organism-based
# Zone of skin [32] = experiment: Drug uptake in albino F344/DuCrlCrlj rat skin at 5 mg/kg, po after 72 hrs by liquid scintillation counting; assay type: ADME, organism-based
# Aorta [33] = experiment: Drug uptake in albino F344/DuCrlCrlj rat aorta at 5 mg/kg, po after 72 hrs by liquid scintillation counting; assay type: ADME, organism-based
# Plasma [34] = experiment: Drug uptake in albino F344/DuCrlCrlj rat plasma at 5 mg/kg, po after 24 hrs by liquid scintillation counting; assay type: ADME, organism-based
compound,measurement,setting,value
C[C@H]1O[C@@H](O[C@H]2[C@H](O)[C@@H](O)[C@@H](O[14C@H]3[14C@H](O)[14CH2]N[14C@@H]3[14CH2]O)O[C@@H]2CO)[C@H](O)[C@@H](O)[C@@H]1O,Radiolabel recovery,[1],2.8 ngequiv/g
same,Radiolabel recovery,Large intestine [2],19 ngequiv/g
same,Radiolabel recovery,Plasma [3],60.1 ngequiv/ml
same,Radiolabel recovery,Zone of skin [4],23.9 ngequiv/g
same,Radiolabel recovery,[5],14.5 ngequiv/g
same,Radiolabel recovery,Heart [6],9.2 ngequiv/g
same,Radiolabel recovery,Thymus [7],22 ngequiv/g
same,Radiolabel recovery,[8],7 ngequiv/g
same,Radiolabel recovery,Large intestine [9],7770 ngequiv/g
same,Radiolabel recovery,Cerebrum [10],8.91 ngequiv/g
same,Radiolabel recovery,Pancreas [11],325 ngequiv/g
same,Radiolabel recovery,Large intestine [12],26.4 ngequiv/g
same,Radiolabel recovery,[13],24.9 ngequiv/g
same,Radiolabel recovery,[14],4.6 ngequiv/g
same,Radiolabel recovery,Cerebrum [15],8.81 ngequiv/g
same,Radiolabel recovery,[16],8.2 ngequiv/g
same,Radiolabel recovery,Thymus [17],5.1 ngequiv/g
same,Radiolabel recovery,[18],82.9 ngequiv/g
same,Radiolabel recovery,Heart [19],27.2 ngequiv/g
same,Radiolabel recovery,Pancreas [20],25.4 ngequiv/g
same,Radiolabel recovery,Adrenal gland [21],99.7 ngequiv/g
same,Radiolabel recovery,Large intestine [22],8000 ngequiv/g
same,Radiolabel recovery,Small intestine,903 ngequiv/g
same,Radiolabel recovery,[23],118 ngequiv/g
same,Radiolabel recovery,Aorta [24],35.2 ngequiv/g
same,Radiolabel recovery,Zone of skin [25],48.7 ngequiv/g
same,Radiolabel recovery,Aorta [26],15.9 ngequiv/g
same,Radiolabel recovery,Stomach,59 ngequiv/g
same,Radiolabel recovery,Adrenal gland [27],66.9 ngequiv/g
same,Radiolabel recovery,[28],8.3 ngequiv/g
same,Radiolabel recovery,[29],7.9 ngequiv/g
same,Radiolabel recovery,Aorta [30],16.1 ngequiv/g
same,Radiolabel recovery,Zone of skin [31],53.9 ngequiv/g
same,Radiolabel recovery,Zone of skin [32],91.5 ngequiv/g
same,Radiolabel recovery,Aorta [33],35.8 ngequiv/g
same,Radiolabel recovery,Plasma [34],46.3 ngequiv/ml
